Experimental data published in ChEMBL document CHEMBL1126857, “14 beta-[(p-nitrocinnamoyl)amino]morphinones, 14 beta-[(p-nitrocinnamoyl)amino]-7,8-dihydromorphinones, and their codeinone analogues: synthesis and receptor activity” (J Med Chem, 1993).
pIC50, pKd: −log10 of the molar value.

Target: not listed separately
Assay: Tested for its binding effect on [3H]- DAMGO in bovine striatal membrane at 20 nM
Assay type: functional, cell membranes, Bos taurus, Striatum
How it was run: (§1)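 Bovine striatal membranes (10 mg protein) pretreated 60 min at 25 °C with or without 20 nM ligand in 50 mM Tris-HCl pH 7.5, then washed by centrifugation five times. [3H]DAMGO saturation, 0.05–6.4 nM, 60 min at 25 °C, then filtration. Nonspecific binding with 10 μM naloxone; Bradford protein. Kd/Bmax by nonlinear regression; triplicate, three experiments.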

`C[C@@]12Oc3c(O)ccc4c3C13CCN(CC1CC1)C(C4)[C@]3(NC(=O)/C=C/c1ccc([N+](=O)[O-])cc1)CCC2=O` (some centres not stated) gave a pKd of 9.09.

System: not listed separately
Assay: Bmax value expressed in (f mol bound)/mg of protein
How it was run: as §1

For `C[C@@]12Oc3c(O)ccc4c3C13CCN(CC1CC1)C(C4)[C@]3(NC(=O)/C=C/c1ccc([N+](=O)[O-])cc1)CCC2=O` (some centres not stated), the Bmax (fM bound (mg of protein)-1) was 100.

Target: Mu-type opioid receptor (Bos taurus, UniProt P79350)
Assay: Binding affinity against mu opioid receptor from calf frontal cortex.
How it was run: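 Calf frontal cortex membranes (10 mg wet weight), prewashed and preincubated 15 min at 37 °C, in 50 mM Tris-HCl pH 7.5 with 10 mM MgSO4 and 0.5 mM EDTA. Competition against 0.8 nM [3H]DAMGO at eight ligand concentrations, 30 min at 37 °C, in triplicate. Nonspecific binding with 1 μM naloxone. Filtration, then scintillation counting; IC50 taken.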

Chain of Mu-type opioid receptor (P79350 whole entry): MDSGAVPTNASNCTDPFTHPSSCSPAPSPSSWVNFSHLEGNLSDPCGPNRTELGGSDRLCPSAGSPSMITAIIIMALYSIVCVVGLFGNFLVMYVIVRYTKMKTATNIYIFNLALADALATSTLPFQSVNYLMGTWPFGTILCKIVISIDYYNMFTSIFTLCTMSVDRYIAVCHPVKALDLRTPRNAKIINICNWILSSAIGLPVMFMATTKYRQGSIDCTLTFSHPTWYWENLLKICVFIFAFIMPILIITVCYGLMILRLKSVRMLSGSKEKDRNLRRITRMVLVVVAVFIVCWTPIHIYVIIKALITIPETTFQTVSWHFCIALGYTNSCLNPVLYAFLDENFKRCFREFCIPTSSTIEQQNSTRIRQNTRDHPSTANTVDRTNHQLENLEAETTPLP

First: O=C(/C=C/c1ccc([N+](=O)[O-])cc1)N[C@@]12C=CC(=O)[C@@H]3Oc4c(O)ccc5c4C31CCN(CC1CC1)C2C5 (some centres not stated)
Second: COc1ccc2c3c1O[C@H]1C(=O)C=C[C@@]4(NC(=O)/C=C/c5ccc([N+](=O)[O-])cc5)C(C2)N(CC2CC2)CCC314 (some centres not stated)
The pIC50 of the first is 0.73 log units lower: 8.11 for the first, 8.84 for the second.

`COc1ccc2c3c1O[C@H]1C(=O)C=C[C@@]4(NC(=O)/C=C/c5ccc([N+](=O)[O-])cc5)C(C2)N(C)CCC314` (some centres not stated) and `CN1CCC23c4c5ccc(O)c4O[C@H]2C(=O)C=C[C@@]3(NC(=O)/C=C/c2ccc([N+](=O)[O-])cc2)C1C5` (some centres not stated) are within 0.2 log units of each other in pIC50: 9.00 for the first, 8.84 for the second.

Compared with `COc1ccc2c3c1O[C@@]1(C)C(=O)CC[C@@]4(NC(=O)/C=C/c5ccc([N+](=O)[O-])cc5)C(C2)N(CC2CC2)CCC314` (some centres not stated), `C[C@@]12Oc3c(O)ccc4c3C13CCN(CC1CC1)C(C4)[C@]3(NC(=O)/C=C/c1ccc([N+](=O)[O-])cc1)CCC2=O` (some centres not stated) is 1.79 log units higher in pIC50: 7.49 for the first, 9.28 for the second.

Compared with `C[C@@]12Oc3c(O)ccc4c3C13CCN(CC1CC1)C(C4)[C@]3(NC(=O)CCc1ccc([N+](=O)[O-])cc1)CCC2=O` (some centres not stated), `C[C@@]12Oc3c(O)ccc4c3C13CCN(CC1CC1)C(C4)[C@]3(NC(=O)/C=C/c1ccc([N+](=O)[O-])cc1)C=CC2=O` (some centres not stated) is 1.11 log units higher in pIC50: 7.62 for the first, 8.73 for the second.

`COc1ccc2c3c1O[C@H]1C(=O)CC[C@@]4(NC(=O)/C=C/c5ccc([N+](=O)[O-])cc5)C(C2)N(C)CCC314` (some centres not stated) and `CN1CC[C@]23c4c5ccc(O)c4O[C@H]2C(=O)CC[C@@]3(NC(=O)/C=C/c2ccc([N+](=O)[O-])cc2)[C@H]1C5` are within 0.2 log units of each other in pIC50: 9.36 for the first, 9.55 for the second.

First: O=C(/C=C/c1ccc([N+](=O)[O-])cc1)N[C@@]12CCC(=O)[C@@H]3Oc4c(O)ccc5c4[C@@]31CCN(CC1CC1)[C@@H]2C5
Second: COc1ccc2c3c1O[C@@]1(C)C(=O)C=C[C@@]4(NC(=O)/C=C/c5ccc([N+](=O)[O-])cc5)C(C2)N(CC2CC2)CCC314 (some centres not stated)
The pIC50 of the first is 1.63 log units higher: 9.06 for the first, 7.43 for the second. The first is the more potent here.

First: COc1ccc2c3c1O[C@@]1(C)C(=O)CC[C@@]4(NC(=O)/C=C/c5ccc([N+](=O)[O-])cc5)C(C2)N(C)CCC314 (some centres not stated)
Second: COc1ccc2c3c1O[C@@]1(C)C(=O)C=C[C@@]4(NC(=O)/C=C/c5ccc([N+](=O)[O-])cc5)C(C2)N(C)CCC314 (some centres not stated)
The pIC50 of the first is 0.46 log units lower: 6.98 for the first, 7.44 for the second. The second is the more potent here.

In the case of `CN1CCC23c4c5ccc(O)c4O[C@@]2(C)C(=O)C=C[C@@]3(NC(=O)/C=C/c2ccc([N+](=O)[O-])cc2)C1C5` (some centres not stated), the pIC50 was 9.10.
